Activity calls are given as the source filed them. The calls are words filed in the database; no cut-off is given here.

As a reminder, the EC50 is the midpoint of the concentration-response curve.

For experiment [1], the system named is Mus musculus. As to the kind of experiment: In vivo induction of osteogenesis in Balb/c mouse assessed as bone formation at 0.5 to 1 mg/kg/day, sc over calvarial surface for 5 consecutive days. The format is functional, organism-based. A digest of the protocol:
(§1)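 Three-week-old Balb/c mice (3 per group) injected subcutaneously over the calvarial surface daily for 5 consecutive days at 0.1, 0.5, 1 and 5 mg/kg/day. Calvaria fixed in 4% formaldehyde, paraffin-embedded, H&E-stained; tetracycline and calcein (20 mg/kg each, ip) given for MAR/BFR histomorphometry; calvarial mRNA by RT-PCR. Mean ± SE, three independent experiments, versus untreated.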

The test system of experiment [2] is Mus musculus. As to the kind of experiment: Anti-osteoporotic activity in ovariectomized postmenopausal Balb/c mouse model assessed as increase in ALP gene expression in femur bone at 1 mg/kg, po qd via gavage for 6 weeks by RT-PCR method. The format is functional, organism-based. A digest of the protocol:
(§2)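 Eight-week-old female Balb/c mice, ovariectomized and left 6 weeks for osteopenia to develop; groups sham+vehicle, OVx+vehicle, OVx+1.0 mg/kg/day, dosed once daily by oral gavage for 6 weeks in gum acacia/distilled water vehicle. Mice kept at 21°C, 12 h light/dark, chow and water ad libitum. Femoral bone mRNA or serum measured after sacrifice; mean ± SE versus OVx group.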

The subject of experiment [3] is Mus musculus. In words: Osteogenic activity in Balb/c mouse drill-hole fracture model assessed as increase in Runx2 mRNA level at 1 mg/kg, po qd via gavage for 21 days by RT-PCR method.
Experiment [4] deals with Mus musculus. As to the kind of experiment: Anti-osteoporotic activity in ovariectomized postmenopausal Balb/c mouse model assessed as decrease in RANK mRNA expression at 1 mg/kg, po qd via gavage for 6 weeks by RT-PCR method. The format is functional, organism-based. A digest of the protocol:
as §2

Experiment [5] in a line: Induction of osteoblast differentiation in mouse calvarial cells assessed as compound concentration required for maximum increase in ALP activity using PNPP as substrate after 48 hrs. The format is functional, Calvarial cell.
The nature of experiment [6]: Induction of osteoblast differentiation in mouse calvarial cells assessed as increase in ALP activity using PNPP as substrate after 48 hrs. The format is functional, cell-based. Particulars: Calvarial cell.
In experiment [7] the test system is Mus musculus. As to the kind of experiment: Anti-osteoporotic activity in ovariectomized postmenopausal Balb/c mouse model assessed as trabecular bone formation by measuring increase in bone volume fraction at 1 mg/kg, po qd via gavage for 6 weeks by micro CT-scan analysis relative to control. The format is functional. A digest of the protocol: (§3)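 Female Balb/c mice, 8 weeks old, ovariectomized, 6 weeks osteopenia development, then 1.0 mg/kg/day or gum acacia vehicle by oral gavage once daily for 6 weeks (sham, OVx and treated groups). Bones collected after sacrifice for micro-CT of trabecular microarchitecture (BV/TV, Tb.N, Tb.Th, Tb.Sp, SMI) and biomechanical testing of femur and vertebrae (energy, stiffness); mean ± SE versus OVx.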

The test system of experiment [8] is Mus musculus. In words: Anti-osteoporotic activity in ovariectomized postmenopausal Balb/c mouse model assessed as increase in BMP2 gene expression in femur bone at 1 mg/kg, po qd via gavage for 6 weeks by RT-PCR method. The format is functional, organism-based. In a few lines:
as §2

The test system of experiment [9] is Mus musculus. In words: Anti-osteoporotic activity in ovariectomized postmenopausal Balb/c mouse model assessed as improvement in micro-artchitectural parameter in vertebrae by measuring trabecular thickness at 1 mg/kg, po qd via gavage for 6 weeks by micro CT-scan analysis (reference value: 0.047 +/- 0.001 millimeter). The format is functional. A digest of the protocol: as §3

For experiment [10], the system named is Mus musculus. In words: In vivo induction of osteogenesis in Balb/c mouse assessed as increase in ALP mRNA level in calvaria at 1 mg/kg/day, sc over calvarial surface for 5 consecutive days by RT-PCR method relative to control. The format is functional. In a few lines: as §1
The test system of experiment [11] is Mus musculus. In words: Anti-osteoporotic activity in ovariectomized postmenopausal Balb/c mouse model assessed as improvement in micro-artchitectural parameter in tibia by measuring trabecular thickness at 1 mg/kg, po qd via gavage for 6 weeks by micro CT-scan analysis (reference value: 0.0475 +/- 0.0005 millimeter). The format is functional. A digest of the protocol: as §3

Experiment [12] relates to Mus musculus. In words: Anti-osteoporotic activity in ovariectomized postmenopausal Balb/c mouse model assessed as improvement in micro-artchitectural parameter in tibia by measuring trabecular separation at 1 mg/kg, po qd via gavage for 6 weeks by micro CT-scan analysis (reference value: 0.387 +/- 0.038 millimeter). The format is functional. A digest of the protocol: as §3

The subject of experiment [13] is Mus musculus. In words: Anti-osteoporotic activity in ovariectomized postmenopausal Balb/c mouse model assessed as bone formation rate at 1 mg/kg, po qd via gavage for 6 weeks by fluorochromes tetracycline and calcein labeling based histomorphometric analysis (reference value: 0.098 +/- 0.01 um3.um2/day). The format is functional.
Experiment [14] has as its system Mus musculus. As to the kind of experiment: Osteogenic activity in Balb/c mouse drill-hole fracture model assessed as trabecular number at 1 mg/kg, po qd via gavage for 21 days by micro-CT method (reference value: 2.194 +/- 0.265 /millimeter).
Experiment [15] has as its system Mus musculus. As to the kind of experiment: Anti-osteoporotic activity in ovariectomized postmenopausal Balb/c mouse model assessed as femur bone breaking strength by measuring energy at 1 mg/kg, po qd via gavage for 6 weeks by micro CT-scan analysis (reference value: 2.6 +/- 0.18 mJ). The format is functional. In a few lines:
as §3

Experiment [16] has as its system Mus musculus. In words: Anti-osteoporotic activity in ovariectomized postmenopausal Balb/c mouse model assessed as improvement in micro-artchitectural parameter in vertebrae by measuring trabecular number at 1 mg/kg, po qd via gavage for 6 weeks by micro CT-scan analysis (reference value: 2.24 +/- 0.16 /millimeter). The format is functional. A digest of the protocol:
as §3

Turning to `COc1cc2oc(=O)cc(-c3ccccc3)c2cc1OCCCCCN1CCN(C)CC1`, the outcome in the experiment with Mus musculus [1], in the experiment with Mus musculus [2], in the experiment with Mus musculus [3], with Mus musculus [4] and with Mus musculus [8] was Active. Further, in experiment [5], the “Concentration giving maximal ALP increase” value is recorded as 1 pM. Besides, in experiment [6], the EC50 was 2300 nM. The “fold change (FC)” value in the experiment with Mus musculus [7] amounted to 1.5; in the experiment with Mus musculus [10], 5. The Activity is on record as 0.0522 mm in the experiment with Mus musculus [9]; 0.052 mm with Mus musculus [11]; 0.294 mm with Mus musculus [12]; 0.163 um3.um2/day in the experiment with Mus musculus [13]; 3.442 /millimeter with Mus musculus [14]; 4.55 mJ in the experiment with Mus musculus [15]. For the same molecule, the Activity in the experiment with Mus musculus [16] was 4.63 /millimeter.
